Source: ChEMBL document CHEMBL1781959, “Synthesis and in vitro antitumor activity of substituted quinazoline and quinoxaline derivatives: search for anticancer agent” (Eur J Med Chem, 2011)

Tests used:
Malme-3M = experiment: Growth inhibition of human MALME-3M cells after 48 hrs by SRB assay; assay type: functional
How it was run: (§1)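 NCI 60-panel five-dose assay at 0.01, 0.1, 1, 10 and 100 μM. Cells in RPMI 1640 with 5% FBS and 2 mM L-glutamine, preincubated 24 h, with time-zero plates TCA-fixed. Drug exposure 48 h at 37 °C. Read by SRB staining at 515 nm. GI50 is the concentration where [(Ti−Tz)/(C−Tz)]×100 = 50, taken from log concentration versus % growth curves.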

SK-MEL-2 = experiment: Cytotoxicity against human SK-MEL-2 cells after 48 hrs by SRB assay; assay type: cell-based; settings: sk-mel-2, 48 h
How it was run: (§2)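 NCI-60 five-dose screen in RPMI 1640 with 5% FBS and 2 mM L-glutamine; 5000–40,000 cells/well, 24 h pre-incubation. DMSO stocks diluted to 0.01, 0.1, 1, 10 and 100 μM final; 48 h at 37 °C, 5% CO2. Fixed with TCA (10% final adherent, 16% suspension), stained with 0.4% SRB, A515. GI50, TGI and LC50 taken from time-zero, control and test absorbances.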

NCI-H226 [1] = experiment: Growth inhibition of human NCI-H226 cells after 48 hrs by SRB assay; assay type: functional; settings: NCI-H226, 48 h; how it was run: as §1
IGROV-1 = experiment: Growth inhibition of human IGROV1 cells after 48 hrs by SRB assay; assay type: functional; settings: IGROV-1, 48 h; how it was run: as §1
HOP-62 = experiment: Cytotoxicity against human HOP62 cells after 48 hrs by SRB assay; assay type: cell-based; settings: hop-62, 48 h; how it was run: as §2
OVCAR-4 = experiment: Cytotoxicity against human OVCAR4 cells after 48 hrs by SRB assay; assay type: cell-based; settings: ovcar-4, 48 h; how it was run: as §2
SF-295 = experiment: Cytotoxicity against human SF295 cells after 48 hrs by SRB assay; assay type: cell-based; settings: sf-295, 48 h; how it was run: as §2
OVCAR-8 [2] = experiment: Cytotoxicity against human OVCAR8 cells after 48 hrs by SRB assay; assay type: cell-based; settings: ovcar-8, 48 h; how it was run: as §2
SNB-75 = experiment: Cytotoxicity against human SNB75 cells after 48 hrs by SRB assay; assay type: cell-based; settings: snb-75, 48 h
How it was run: (§3)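 NCI-60 five-dose screen. Cells grown in RPMI 1640 with 5% FBS and 2 mM L-glutamine and pre-incubated 24 h; a time-zero plate is TCA-fixed. Drug added at 0.01, 0.1, 1, 10 and 100 µM (DMSO stock) for 48 h at 37 °C, 5% CO2. Fixed with cold TCA (10% final for adherent, 16% for suspension cells), stained with 0.4% SRB, A515. GI50, TGI and LC50 taken from dose-response curves.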

MDA-MB-231 = experiment: Growth inhibition of human MDA-MB-231 cells after 48 hrs by SRB assay; assay type: functional; settings: MDA-MB-231, 48 h; how it was run: as §1
NCI-H522 = experiment: Growth inhibition of human NCI-H522 cells after 48 hrs by SRB assay; assay type: functional; settings: NCI-H522, 48 h; how it was run: as §1
SNB-19 = experiment: Growth inhibition of human SNB19 cells after 48 hrs by SRB assay; assay type: functional; settings: SNB-19, 48 h
How it was run: (§4)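 NCI-60 panel cells grown in RPMI 1640 with 5% FBS and 2 mM L-glutamine, then seeded at 5000–40,000 cells/well by doubling time and preincubated for 24 h. Compound in DMSO was tested either at 10^-5 M alone or at 0.01–100 μM in five doses, for 48 h at 37 °C. Cells were fixed with cold TCA (10% final), stained with SRB, and read at 515 nm. GI50 was taken from % growth relative to time-zero and control wells.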

UO-31 = experiment: Growth inhibition of human UO31 cells after 48 hrs by SRB assay; assay type: functional; settings: UO-31, 48 h; how it was run: as §4
OVCAR-8 [3] = experiment: Growth inhibition of human OVCAR8 cells after 48 hrs by SRB assay; assay type: functional; settings: OVCAR-8, 48 h; how it was run: as §1
NCI/ADR-RES [4] = experiment: Growth inhibition of human NCI/ADR-RES cells after 48 hrs by SRB assay; assay type: functional; how it was run: as §1
NCI-H322M [5] = experiment: Growth inhibition of human NCI-H322M cells after 48 hrs by SRB assay; assay type: functional; how it was run: as §1
NCI-H322M [6] = experiment: Cytotoxicity against human NCI-H322M cells after 48 hrs by SRB assay; assay type: cell-based; how it was run: as §2
SF-268 = experiment: Cytotoxicity against human SF268 cells after 48 hrs by SRB assay; assay type: cell-based; settings: sf-268, 48 h; how it was run: as §2
ACHN = experiment: Cytotoxicity against human ACHN cells after 48 hrs by SRB assay; assay type: cell-based; how it was run: as §2
HT-29 = experiment: Growth inhibition of human HT-29 cells after 48 hrs by SRB assay; assay type: functional; settings: HT-29, 48 h; how it was run: as §1
COLO 205 = experiment: Cytotoxicity against human COLO205 cells after 48 hrs by SRB assay; assay type: cell-based; settings: colo 205, 48 h; how it was run: as §2
SK-OV-3 = experiment: Cytotoxicity against human SKOV3 cells after 48 hrs by SRB assay; assay type: cell-based; settings: sk-ov-3, 48 h; how it was run: as §2
UACC-257 = experiment: Cytotoxicity against human UACC257 cells after 48 hrs by SRB assay; assay type: cell-based; settings: uacc-257, 48 h; how it was run: as §3
BT-549 = experiment: Cytotoxicity against human BT549 cells after 48 hrs by SRB assay; assay type: cell-based; settings: bt-549, 48 h; how it was run: as §2
MOLT-4 = experiment: Growth inhibition of human MOLT4 cells after 48 hrs by SRB assay; assay type: functional; settings: MOLT-4, 48 h; how it was run: as §1
SW-620 = experiment: Cytotoxicity against human SW620 cells after 48 hrs by SRB assay; assay type: cell-based; settings: sw-620, 48 h; how it was run: as §3
NCI-H226 [7] = experiment: Cytotoxicity against human NCI-H226 cells after 48 hrs by SRB assay; assay type: cell-based; settings: nci-h226, 48 h; how it was run: as §2
NCI/ADR-RES [8] = experiment: Cytotoxicity against human NCI/ADR-RES cells after 48 hrs by SRB assay; assay type: cell-based; how it was run: as §2
[9] = Cytotoxicity against human Hs 578T cells after 48 hrs by SRB assay; assay type: cell-based; how it was run: as §2
HL-60(TB) = experiment: Growth inhibition of human HL-60(TB) cells after 48 hrs by SRB assay; assay type: functional; settings: HL-60, 48 h
TK-10 = experiment: Cytotoxicity against human TK10 cells after 48 hrs by SRB assay; assay type: cell-based; settings: tk-10, 48 h; how it was run: as §3
T47D = experiment: Growth inhibition of human T47D cells after 48 hrs by SRB assay; assay type: functional; how it was run: as §4
CCRF-CEM = experiment: Growth inhibition of human CCRF-CEM cells after 48 hrs by SRB assay; assay type: functional; how it was run: as §1
SK-MEL-5 = experiment: Cytotoxicity against human SK-MEL-5 cells after 48 hrs by SRB assay; assay type: cell-based; settings: sk-mel-5, 48 h; how it was run: as §2
M14 = experiment: Cytotoxicity against human M14 cells after 48 hrs by SRB assay; assay type: cell-based; settings: m14, 48 h; how it was run: as §2
786-0 = experiment: Cytotoxicity against human 786-0 cells after 48 hrs by SRB assay; assay type: cell-based; settings: 786-0, 48 h; how it was run: as §2

O=c1c2ccccc2nc(-c2ccco2)n1/N=C/c1ccccc1Cl
GI50 (Malme-3M): 7.23 µM
TGI (Malme-3M): > 100 µM
LC50 (SK-MEL-2): > 100 µM
GI50 (NCI-H226 [1]): 4.12 µM
TGI (NCI-H226 [1]): > 100 µM
GI50 (IGROV-1): 6.12 µM
TGI (IGROV-1): > 100 µM
LC50 (HOP-62): > 100 µM
LC50 (OVCAR-4): > 100 µM
LC50 (SF-295): > 100 µM
LC50 (OVCAR-8 [2]): > 100 µM
LC50 (SNB-75): > 100 µM
GI50 (MDA-MB-231): 3.13 µM
TGI (MDA-MB-231): 7.84 µM
GI50 (NCI-H522): 2.14 µM
TGI (NCI-H522): 6.45 µM
GI50 (SNB-19): 6.34 µM
TGI (SNB-19): 12.8 µM
GI50 (UO-31): 6.12 µM
TGI (UO-31): > 100 µM
GI50 (OVCAR-8 [3]): 3.98 µM
TGI (OVCAR-8 [3]): 25.8 µM
GI50 (NCI/ADR-RES [4]): 2.45 µM
TGI (NCI/ADR-RES [4]): 8.78 µM
GI50 (NCI-H322M [5]): 4.11 µM
TGI (NCI-H322M [5]): 76.9 µM
LC50 (NCI-H322M [6]): > 100 µM
LC50 (SF-268): > 100 µM
LC50 (ACHN): > 100 µM
GI50 (HT-29): 3.42 µM
TGI (HT-29): > 100 µM
LC50 (COLO 205): > 100 µM
LC50 (SK-OV-3): > 100 µM
LC50 (UACC-257): > 100 µM
LC50 (BT-549): 72.4 µM
GI50 (MOLT-4): > 100 µM
TGI (MOLT-4): > 100 µM
LC50 (SW-620): > 100 µM
LC50 (NCI-H226 [7]): > 100 µM
LC50 (NCI/ADR-RES [8]): 52.7 µM
LC50 [9]: > 100 µM
GI50 (HL-60(TB)): 23.8 µM
TGI (HL-60(TB)): > 100 µM
LC50 (TK-10): > 100 µM
GI50 (T47D): 6.89 µM
TGI (T47D): > 100 µM
GI50 (CCRF-CEM): 11.8 µM
TGI (CCRF-CEM): > 100 µM
LC50 (SK-MEL-5): > 100 µM
LC50 (M14): > 100 µM
LC50 (786-0): > 100 µM
